Laboratory results: ChEMBL document CHEMBL4613315, “Design of First-in-Class Dual EZH2/HDAC Inhibitor: Biochemical Activity and Biological Evaluation in Cancer Cells” (ACS Med Chem Lett, 2020)

Assays:
[1] = biological target: T1, Histone deacetylase (Homo sapiens) (UniProt Q13547+O15379+Q9UBN7+Q92769+Q9UQL6+Q8WUI4+Q9BY41+Q96DB2+P56524+Q9UKV0+Q969S8); assay: Inhibition of HDAC in human U937 cells assessed as Ac-H3 level at 50 uM in presence of vorinostat incubated for 96 hrs by Western blot analysis (reference value: 1); type: cell-based; conditions: U-937
Method in brief: (§1)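 U937 leukemia cells given EZH2 inhibitor 50 μM together with HDAC inhibitor 0.5 μM; Western blot at 96 and 120 h for H3K27me3 or acetyl-H3, actin as loading control; densitometry normalized to loading control then to DMSO vehicle.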

[2] = biological target: Histone-lysine N-methyltransferase EZH2 (Homo sapiens, UniProt Q15910); assay: Inhibition of EZH2 in human RH4 cells assessed as H3K27me3 level at 50 uM in presence of vorinostat incubated for 72 hrs by Western blot analysis (reference value: 1); type: cell-based
Chain of Histone-lysine N-methyltransferase EZH2 (Q15910 whole entry, looked up): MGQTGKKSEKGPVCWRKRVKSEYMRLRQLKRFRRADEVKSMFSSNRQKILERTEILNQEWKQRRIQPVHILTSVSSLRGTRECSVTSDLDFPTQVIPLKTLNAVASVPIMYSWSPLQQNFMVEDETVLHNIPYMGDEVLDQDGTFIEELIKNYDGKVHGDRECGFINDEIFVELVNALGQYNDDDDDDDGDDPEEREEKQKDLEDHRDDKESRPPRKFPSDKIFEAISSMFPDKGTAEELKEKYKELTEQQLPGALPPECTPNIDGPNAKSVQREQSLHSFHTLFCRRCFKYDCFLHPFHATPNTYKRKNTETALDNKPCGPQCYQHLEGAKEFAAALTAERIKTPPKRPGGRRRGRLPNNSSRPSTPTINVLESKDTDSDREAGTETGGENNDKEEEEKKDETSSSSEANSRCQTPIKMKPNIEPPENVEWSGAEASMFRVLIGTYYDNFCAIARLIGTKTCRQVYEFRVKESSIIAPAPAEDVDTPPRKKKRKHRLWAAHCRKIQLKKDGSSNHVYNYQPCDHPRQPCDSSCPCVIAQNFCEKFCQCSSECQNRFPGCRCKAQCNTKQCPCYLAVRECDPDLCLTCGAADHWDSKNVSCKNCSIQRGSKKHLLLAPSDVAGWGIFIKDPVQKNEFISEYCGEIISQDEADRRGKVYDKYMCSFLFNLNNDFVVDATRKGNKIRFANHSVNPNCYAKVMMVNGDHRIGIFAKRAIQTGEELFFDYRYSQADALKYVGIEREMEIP
Method in brief: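 RH4 cells co-treated with EZH2 inhibitor at 50 μM plus HDAC inhibitor at 0.15 μM; Western blot after 72 or 96 h for H3K27me3 or acetyl-tubulin, vinculin loading control; densitometry normalized to loading control then DMSO vehicle.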

U-937 [3] = assay: Cytotoxicity against human U937 cells assessed as combinational index measured at fraction affected value of 0.05 in presence of vorinostat at 1 uM incubated for 72 hrs by CellTiter-Glo Luminescent cell viability assay; type: functional
[4] = Cytotoxicity against human RH4 cells assessed as reduction in cell viability at 50 uM incubated for 72 hrs by CellTiter-Glo Luminescent cell viability assay relative to control; type: functional; conditions: Rh4, 72 h
[5] = biological target: T1, Histone deacetylase (Homo sapiens); assay: Inhibition of HDAC in human U937 cells assessed as Ac-H3 level at 50 uM in presence of vorinostat incubated for 120 hrs by Western blot analysis (reference value: 1); type: cell-based; conditions: U-937; method in brief: as §1
U-937 [6] = assay: Cell cycle arrest in human U937 cells assessed as subG1 accumulation at 25 uM incubated for 72 hrs by propidium iodide staining based flow cytometry (reference value: 4.9 %); type: functional
U-937 [7] = assay: Induction of differentiation of human U937 cells assessed as increase in CD11b level at 25 uM incubated for 72 hrs by flow cytometry analysis; type: functional
Method in brief: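 U937 cells were treated for 72 h at 10 and 25 μM, and surface CD11b expression was measured as a differentiation marker.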

Histone deacetylase 5 = Histone deacetylase 5 (Homo sapiens, UniProt Q9UQL6); assay: Inhibition of human recombinant HDAC5 using AMC-K(TFA)GL as substrate by fluorescence based assay
Chain of Histone deacetylase 5 (Q9UQL6 whole entry): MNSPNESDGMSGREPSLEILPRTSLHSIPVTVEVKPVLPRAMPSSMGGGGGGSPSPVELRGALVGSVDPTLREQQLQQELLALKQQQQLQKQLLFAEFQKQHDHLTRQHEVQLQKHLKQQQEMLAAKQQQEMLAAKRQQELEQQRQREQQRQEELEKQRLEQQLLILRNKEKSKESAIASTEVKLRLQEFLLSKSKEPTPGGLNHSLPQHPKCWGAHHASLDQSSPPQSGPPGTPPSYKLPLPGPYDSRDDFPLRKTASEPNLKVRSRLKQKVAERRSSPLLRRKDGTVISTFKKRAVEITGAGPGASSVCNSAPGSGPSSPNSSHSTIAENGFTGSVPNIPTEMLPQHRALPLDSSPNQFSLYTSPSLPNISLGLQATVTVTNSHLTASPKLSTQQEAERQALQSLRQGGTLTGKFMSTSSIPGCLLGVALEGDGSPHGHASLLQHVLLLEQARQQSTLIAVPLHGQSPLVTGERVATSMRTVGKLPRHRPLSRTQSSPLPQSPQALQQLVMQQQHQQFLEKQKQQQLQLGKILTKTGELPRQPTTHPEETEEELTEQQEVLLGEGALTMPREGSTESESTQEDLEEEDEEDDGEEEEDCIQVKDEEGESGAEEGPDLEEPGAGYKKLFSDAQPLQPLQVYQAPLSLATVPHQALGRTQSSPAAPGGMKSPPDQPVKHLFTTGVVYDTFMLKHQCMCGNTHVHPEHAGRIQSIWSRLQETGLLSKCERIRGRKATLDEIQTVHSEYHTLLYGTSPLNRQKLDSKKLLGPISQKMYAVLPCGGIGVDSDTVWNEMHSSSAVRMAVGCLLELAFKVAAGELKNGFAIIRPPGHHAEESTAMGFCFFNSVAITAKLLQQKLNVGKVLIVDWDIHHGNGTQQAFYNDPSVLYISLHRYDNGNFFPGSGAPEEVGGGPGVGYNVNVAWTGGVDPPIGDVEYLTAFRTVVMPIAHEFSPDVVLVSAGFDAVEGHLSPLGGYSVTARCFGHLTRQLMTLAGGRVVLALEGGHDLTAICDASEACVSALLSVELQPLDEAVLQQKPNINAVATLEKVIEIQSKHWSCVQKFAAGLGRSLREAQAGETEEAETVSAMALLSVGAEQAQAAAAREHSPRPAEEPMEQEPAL

[8] = Induction of apoptosis in human RH4 cells assessed as early apoptotic cells at 28 uM incubated for 72 hrs by annexin V-FITC staining based flow cytometry (reference value: 10.8 %); type: functional

| SMILES | fold change (FC) [1] | fold change (FC) [2] | CI (U-937 [3]) | inhibition at 50 µM [4] | fold change (FC) [5] | Activity (U-937 [6]) | fold change (FC) (U-937 [7]) | IC50 (Histone deacetylase 5) | Activity [8] |
| --- | --- | --- | --- | --- | --- | --- | --- | --- | --- |
| Cc1cc(C)c(CNC(=O)c2cc(C)n(-c3ccccc3)c2C)c(=O)[nH]1 | 2.1 | 0.02 | 3.34 | > 30% | 0.8 |  |  |  |  |
| Cc1cc(C)c(CNC(=O)c2cc(C)n(-c3cccc(NC(=O)CCCCCCC(=O)NO)c3)c2C)c(=O)[nH]1 |  |  |  |  |  | 36.1% | 2.7 | 16.6 µM | 26.5% |
